For 2 compounds, inhibition, Activity and IC50 results are on record in ChEMBL document CHEMBL4007450, “Development of 1,2,4-Oxadiazoles as Potent and Selective Inhibitors of the Human Deacetylase Sirtuin 2: Structure-Activity Relationship, X-ray Crystal Structure, and Anticancer Activity” (J Med Chem, 2017).

Assay [1] deals with NAD-dependent protein deacylase sirtuin-5, mitochondrial (Homo sapiens) (UniProt Q9NXA8). Kind of assay: Inhibition of human SIRT5 (34 to 302 residues) deacetylase activity expressed in Escherichia coli using Prx1 peptide as substrate up to 100 uM after 45 mins in presence of NAD+ by pNCA/GDH-based microplate spectrophotometric analysis.
Chain of NAD-dependent protein deacylase sirtuin-5, mitochondrial (Homo sapiens) (Q9NXA8 37-310 limits assumed): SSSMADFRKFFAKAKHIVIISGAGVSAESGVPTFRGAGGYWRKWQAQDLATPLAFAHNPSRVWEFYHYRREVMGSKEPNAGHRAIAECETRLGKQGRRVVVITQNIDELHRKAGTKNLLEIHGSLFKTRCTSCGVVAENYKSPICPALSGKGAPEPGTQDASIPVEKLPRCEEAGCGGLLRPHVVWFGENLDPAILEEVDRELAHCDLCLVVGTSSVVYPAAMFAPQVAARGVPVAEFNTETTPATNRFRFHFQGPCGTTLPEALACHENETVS
The test system of assay [2] is U-937. Kind of assay: Effect on cell cycle arrest in human U937 cells at 25 uM after 48 hrs by propidium iodide staining-based FACS analysis. It is filed as functional.
Assay [3] has as its system U-937. Kind of assay: Induction of apoptosis in human U937 cells assessed as pre-G1 accumulation at 5 to 50 uM after 48 hrs by propidium iodide staining-based FACS analysis. The assay is classed as functional, cell-based. The method, boiled down:
(§1)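 Leukemia cells (U937, NB4, HL-60, K562) were grown in RPMI-1640 with 10% FBS, 2 mM L-glutamine and antibiotics, then treated for 48 h at 5, 10, 25 and 50 μM. 2.5×10^5 cells were stained 30 min in the dark in hypotonic PI buffer (0.1% Triton X-100, 0.1% citrate, 50 µg/mL PI, RNase A). Apoptosis was scored as pre-G1 content by flow cytometry. Duplicates, mean ± SD.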

Assay [4] relates to NB-4. The assay is described as follows: Induction of apoptosis in human NB4 cells assessed as pre-G1 accumulation at 5 to 50 uM after 48 hrs by propidium iodide staining-based FACS analysis. The assay is classed as functional, cell-based. The procedure, abridged: as §1
In assay [5] the target is T1, NAD-dependent protein deacetylase sirtuin-2 (Homo sapiens) (UniProt Q8IXJ6).
T1 sequence (whole entry): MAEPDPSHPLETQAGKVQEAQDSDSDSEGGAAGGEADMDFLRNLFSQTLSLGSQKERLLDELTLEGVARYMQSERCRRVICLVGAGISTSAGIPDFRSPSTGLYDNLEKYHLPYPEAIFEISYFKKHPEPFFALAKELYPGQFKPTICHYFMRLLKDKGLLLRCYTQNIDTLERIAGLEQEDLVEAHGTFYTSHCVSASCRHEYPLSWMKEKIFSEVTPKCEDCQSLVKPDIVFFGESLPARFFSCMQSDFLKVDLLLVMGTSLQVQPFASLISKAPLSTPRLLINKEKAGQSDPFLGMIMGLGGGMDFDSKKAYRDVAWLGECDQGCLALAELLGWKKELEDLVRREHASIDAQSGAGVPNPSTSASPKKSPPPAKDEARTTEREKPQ
Kind of assay: Inhibition of human N-terminal His6-SUMO-tagged SIRT2 catalytic domain (43 to 356 residues) deacetylase activity expressed in Escherichia coli using alpha-tubulin-acetylLys40 peptide as substrate at 100 uM after 45 mins in presence of NAD+ by pNCA/GDH-based microplate spectrophotometric analysis. The method, boiled down:
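Continuous coupled assay: Sirt2 product nicotinamide is converted by pNCA/GDH, and NADPH oxidation is read at 340 nm. Compounds were tested at 10 and 100 μM. Background was taken without peptide or NAD+.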

Assay [6] addresses NAD-dependent protein deacylase sirtuin-5, mitochondrial (Homo sapiens) (UniProt Q9NXA8). Kind of assay: Inhibition of human SIRT5 (34 to 302 residues) desuccinylase activity expressed in Escherichia coli using peptide as substrate up to 100 uM after 45 mins in presence of NAD+ by pNCA/GDH-based microplate spectrophotometric analysis.
Assay [7] has as its target T2, NAD-dependent protein deacetylase sirtuin-2 (Homo sapiens, UniProt Q8IXJ6).
T2 sequence (Q8IXJ6 whole entry): T1 sequence (whole entry)

The subject of assay [8] is MDA-MB-231. Kind of assay: Induction of apoptosis in human MDA-MB-231 cells assessed as pre-G1 accumulation at 5 to 50 uM after 48 hrs by propidium iodide staining-based FACS analysis. The assay is classed as functional, cell-based. The procedure, abridged:
(§2)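 MDA-MB-231 breast cancer cells were grown in DMEM with 10% FBS, 2 mM L-glutamine and antibiotics, then exposed for 48 h at 5, 10, 25 or 50 μM. 2.5×10^5 cells were stained in hypotonic buffer with 50 µg/mL PI, 0.1% Triton X-100, 0.1% citrate and RNase A for 30 min in the dark. Pre-G1 fraction was measured by flow cytometry. Biological duplicates, mean ± SD.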

The target in assay [9] is T3, NAD-dependent protein deacetylase sirtuin-3, mitochondrial (Homo sapiens) (UniProt Q9NTG7).
T3 sequence (whole entry): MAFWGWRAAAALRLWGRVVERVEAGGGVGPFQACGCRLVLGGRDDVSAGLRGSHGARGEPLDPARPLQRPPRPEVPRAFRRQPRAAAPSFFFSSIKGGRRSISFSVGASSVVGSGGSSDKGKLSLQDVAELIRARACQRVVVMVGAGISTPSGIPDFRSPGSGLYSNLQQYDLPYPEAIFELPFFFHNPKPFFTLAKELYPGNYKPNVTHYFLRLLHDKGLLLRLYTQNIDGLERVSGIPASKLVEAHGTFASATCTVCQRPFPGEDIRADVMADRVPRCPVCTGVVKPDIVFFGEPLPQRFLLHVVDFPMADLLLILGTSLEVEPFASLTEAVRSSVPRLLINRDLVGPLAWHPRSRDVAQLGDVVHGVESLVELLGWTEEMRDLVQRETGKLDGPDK
Kind of assay: Inhibition of human SIRT3 (114 to 380 residues) activity expressed in Escherichia coli using AceCS2 peptide as substrate up to 100 uM after 45 mins in presence of NAD+ by pNCA/GDH-based microplate spectrophotometric analysis. The procedure, abridged: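 Same pNCA/GDH-coupled 340 nm NADPH read-out as the Sirt2 assay, using 20 mM Na-phosphate pH 7.8 with 3% DMSO at 20 °C for 45 min. Sirt3 (114-380) was used at 5 µM with AceCS2 peptide TRSGacKVMR as substrate. Inhibitors were tested up to 100 µM.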

The test system of another assay is K562. The assay is described as follows: Induction of apoptosis in human K562 cells assessed as pre-G1 accumulation at 5 to 50 uM after 48 hrs by propidium iodide staining-based FACS analysis. It is filed as functional, cell-based. The procedure, abridged:
as §1

The target in assay [10] is T4, NAD-dependent protein deacetylase sirtuin-1 (Homo sapiens) (UniProt Q96EB6).
T4 sequence (whole entry): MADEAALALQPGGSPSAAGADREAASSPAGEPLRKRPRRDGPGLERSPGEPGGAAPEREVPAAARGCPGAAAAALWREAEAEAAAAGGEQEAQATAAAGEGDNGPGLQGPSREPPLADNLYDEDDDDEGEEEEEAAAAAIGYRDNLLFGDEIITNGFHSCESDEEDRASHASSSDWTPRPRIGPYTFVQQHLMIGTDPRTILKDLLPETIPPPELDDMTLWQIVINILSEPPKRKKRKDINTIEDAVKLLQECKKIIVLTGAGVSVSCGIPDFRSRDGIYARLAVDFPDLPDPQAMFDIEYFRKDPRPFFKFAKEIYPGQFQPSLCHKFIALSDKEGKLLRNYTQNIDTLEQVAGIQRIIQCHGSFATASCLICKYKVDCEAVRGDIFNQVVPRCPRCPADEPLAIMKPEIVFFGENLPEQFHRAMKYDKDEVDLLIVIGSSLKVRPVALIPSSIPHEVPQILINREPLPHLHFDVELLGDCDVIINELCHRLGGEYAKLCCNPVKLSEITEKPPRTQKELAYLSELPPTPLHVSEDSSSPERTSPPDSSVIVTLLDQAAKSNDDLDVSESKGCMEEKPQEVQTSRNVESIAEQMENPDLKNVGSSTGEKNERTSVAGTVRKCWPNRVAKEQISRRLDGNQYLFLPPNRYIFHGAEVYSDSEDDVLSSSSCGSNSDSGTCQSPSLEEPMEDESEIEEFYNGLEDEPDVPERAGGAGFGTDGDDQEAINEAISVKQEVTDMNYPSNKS
The assay is described as follows: Inhibition of human full length SIRT1 activity expressed in Escherichia coli using p53 peptide as substrate up to 100 uM after 45 mins in presence of NAD+ by pNCA/GDH-based microplate spectrophotometric analysis. The method, boiled down:
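Full-length Sirt1 at 2 µM with p53 peptide RHKacKLMFK as substrate. Activity was measured in the same coupled pNCA/GDH mix as for Sirt2 (α-ketoglutarate, NADPH, Na-phosphate pH 7.8, 3% DMSO), following NADPH oxidation at 340 nm at 20 °C for 45 min. Compounds were tested up to 100 µM.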

The subject of another assay is HL-60. The assay is described as follows: Induction of apoptosis in human HL60 cells assessed as pre-G1 accumulation at 5 to 50 uM after 48 hrs by propidium iodide staining-based FACS analysis. The assay is classed as functional, cell-based. The procedure, abridged: as §1
The test system of assay [11] is NB-4. The assay is described as follows: Induction of apoptosis in human NB4 cells assessed as pre-G1 accumulation at 50 uM after 48 hrs by propidium iodide staining-based FACS analysis. It is filed as functional. The method, boiled down:
as §1

Assay [12] concerns MDA-MB-231. The assay is described as follows: Induction of apoptosis in human MDA-MB-231 cells assessed as pre-G1 accumulation at 50 uM after 48 hrs by propidium iodide staining-based FACS analysis. It is filed as functional. The procedure, abridged: as §2
Assay [13] concerns U-937. Kind of assay: Induction of apoptosis in human U937 cells assessed as pre-G1 accumulation at 25 uM after 48 hrs by propidium iodide staining-based FACS analysis. The assay is classed as functional. The procedure, abridged: as §1

Active and inactive are the calls of the source. No cut-off for these calls is given here.

As to `Clc1ccc(-c2noc(CCCBr)n2)cc1`, the inhibition result in [1], in [6], in assay [9] and in assay [10] was “inactive” in each case. In addition, the outcome with U-937 [2], with U-937 [3], in the assay on NB-4 [4], in the assay with MDA-MB-231 [8], in the assay with K562 and in the assay on HL-60 was inactive. For the same compound, the inhibition entry in assay [5] is “Active”. The compound further gave an IC50 in assay [7] of 2.5 µM.

In the case of `Fc1ccc(-c2noc(CCCBr)n2)cc1`, the Activity is reported as 30 - 40% with NB-4 [11], 30 - 40% with MDA-MB-231 [12] and 11.1 - 37.1% in the assay on U-937 [13]. Moreover, in assay [7], the IC50 stood at 19.8 µM.
